According to ChEMBL document CHEMBL1811786, “Identification of MK-5710 ((8aS)-8a-methyl-1,3-dioxo-2-[(1S,2R)-2-phenylcyclo- propyl]-N-(1-phenyl-1H-pyrazol-5-yl)hexahydro-imidazo[1,5-a]pyrazine-7(1H)-carboxamide), a potent smoothened antagonist for use in Hedgehog pathway dependent malignancies, part 2” (Bioorg Med Chem Lett, 2011):
Activity calls are given as the source filed them. The calls are words filed in the database; no cut-off is given here.

What was measured:
[1] = Half life in rat; type: ADME, organism-based; settings: in vivo
[2] = AUC in mouse at 40 mg/kg, po; type: ADME, organism-based; parameters: dose 40 mg/kg, route oral; settings: plasma
[3] = AUC in mouse at 80 mg/kg, po; type: ADME, organism-based; parameters: dose 80 mg/kg, route oral; settings: plasma
Medulloblastoma cell [4] = assay: Antitumor activity against primary mouse medulloblastoma allograft model assessed as tumor growth inhibition at 160 mg/kg, po bid for 3 weeks; type: functional, organism-based; parameters: dose 160 mg/kg
In short: (§1)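 Primary mouse medulloblastoma allograft, subcutaneous. Mice randomized when tumors averaged 400 mm³. Oral dosing for 3 weeks, bid at 40, 80, 120 or 160 mg/kg, or 80 mg/kg qd. Compound given as a suspension in 0.24% SDS/0.5% Methocel, with a BID vehicle control. Tumor volume tracked over days; body weight, physical signs and mortality monitored.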

Mus musculus [5] = assay: Toxicity in mouse medulloblastoma allograft model assessed as visible physical signs at 40 mg/kg, po bid for 3 weeks; type: organism-based; parameters: dose 40 mg/kg, route oral; settings: in vivo, 504 h
In short: (§2)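 Primary mouse medulloblastoma allografts grown subcutaneously; mice were randomized once tumors averaged 400 mm³. The compound was given orally as a suspension in 0.24% SDS/0.5% Methocel, either bid for 3 weeks or 80 mg/kg qd. Tolerability was monitored by body-weight loss, visible physical signs and mortality.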

Medulloblastoma cell [6] = assay: Antitumor activity against primary mouse medulloblastoma allograft model assessed as tumor growth inhibition at 40 mg/kg, po bid for 3 weeks; type: functional, organism-based; parameters: dose 40 mg/kg; in short: as §1
[7] = Half life in dog; type: ADME, organism-based, Canis lupus familiaris; settings: in vivo
Mus musculus [8] = assay: Inhibition of Shh pathway in mouse medulloblastoma allograft model assessed as reduction in tumor Gli-1 mRNA expression at 80 mg/kg, po administered as single dose measured after 4 to 12 hrs; type: functional
In short: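 Tumor-bearing medulloblastoma mice given a single oral 80 mg/kg dose. Tumor biopsies taken at timepoints up to 24 h; Hh-pathway inhibition measured as reduction of Gli-1 mRNA.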

Medulloblastoma cell [9] = assay: Antitumor activity against primary mouse medulloblastoma allograft model assessed as tumor growth inhibition at 120 mg/kg, po bid for 3 weeks; type: functional, organism-based; parameters: dose 120 mg/kg; in short: as §1
Mus musculus [10] = assay: Toxicity in mouse medulloblastoma allograft model assessed as visible physical signs at 160 mg/kg, po bid for 3 weeks; type: organism-based; parameters: dose 160 mg/kg, route oral; settings: in vivo, 504 h; in short: as §2
Mus musculus [11] = assay: Toxicity in mouse medulloblastoma allograft model assessed as visible physical signs at 80 mg/kg, po qd for 3 weeks; type: organism-based; parameters: dose 80 mg/kg, route oral; settings: in vivo, 504 h; in short: as §2
Rattus norvegicus = species on record: Rattus norvegicus; assay: Clearance in rat; type: ADME, organism-based; settings: in vivo
Mus musculus [12] = assay: Toxicity in mouse medulloblastoma allograft model assessed as visible physical signs at 80 mg/kg, po bid for 3 weeks; type: organism-based; parameters: dose 80 mg/kg, route oral; settings: in vivo, 504 h; in short: as §2
Mus musculus [13] = assay: Toxicity in mouse medulloblastoma allograft model assessed as body weight loss at 40 mg/kg, po bid for 3 weeks; type: organism-based; parameters: dose 40 mg/kg, route oral; settings: in vivo, 504 h; in short: as §1
[14] = AUC in mouse at 160 mg/kg, po; type: ADME, organism-based; parameters: dose 160 mg/kg, route oral; settings: plasma
Mus musculus [15] = assay: Toxicity in mouse medulloblastoma allograft model assessed as visible physical signs at 120 mg/kg, po bid for 3 weeks; type: organism-based; parameters: dose 120 mg/kg, route oral; settings: in vivo, 504 h; in short: as §2
[16] = Volume of distribution at steady state in dog; type: ADME, organism-based, Canis lupus familiaris; settings: in vivo, read-out: Vdss
Mus musculus [17] = assay: Toxicity in mouse medulloblastoma allograft model assessed as mortality at 80 mg/kg, po bid for 3 weeks; type: organism-based; parameters: dose 80 mg/kg, route oral; settings: in vivo, 504 h; in short: as §2
Canis familiaris = species on record: Canis familiaris; assay: Clearance in dog; type: ADME, organism-based, Canis lupus familiaris; settings: in vivo
[18] = Plasma protein binding in human assessed as unbound fraction; type: ADME, cell-free
Medulloblastoma cell [19] = assay: Antitumor activity against primary mouse medulloblastoma allograft model assessed as tumor growth inhibition at 80 mg/kg, po bid for 3 weeks; type: functional, organism-based; parameters: dose 80 mg/kg; in short: as §1
Medulloblastoma cell [20] = assay: Antitumor activity against primary mouse medulloblastoma allograft model assessed as tumor growth inhibition at 80 mg/kg, po qd for 3 weeks; type: functional, organism-based; parameters: dose 80 mg/kg; in short: as §1
Mus musculus [21] = assay: Toxicity in mouse medulloblastoma allograft model assessed as mortality at 120 mg/kg, po bid for 3 weeks; type: organism-based; parameters: dose 120 mg/kg, route oral; settings: in vivo, 504 h; in short: as §2
Protein smoothened [22] = target: T1, Protein smoothened (Homo sapiens, UniProt Q99835); assay: Displacement of BODIPY-cyclopamine from human Smo expressed in HEK293 cells in presence of 20% normal human serum; type: cell-based
T1 sequence (Q99835 whole entry): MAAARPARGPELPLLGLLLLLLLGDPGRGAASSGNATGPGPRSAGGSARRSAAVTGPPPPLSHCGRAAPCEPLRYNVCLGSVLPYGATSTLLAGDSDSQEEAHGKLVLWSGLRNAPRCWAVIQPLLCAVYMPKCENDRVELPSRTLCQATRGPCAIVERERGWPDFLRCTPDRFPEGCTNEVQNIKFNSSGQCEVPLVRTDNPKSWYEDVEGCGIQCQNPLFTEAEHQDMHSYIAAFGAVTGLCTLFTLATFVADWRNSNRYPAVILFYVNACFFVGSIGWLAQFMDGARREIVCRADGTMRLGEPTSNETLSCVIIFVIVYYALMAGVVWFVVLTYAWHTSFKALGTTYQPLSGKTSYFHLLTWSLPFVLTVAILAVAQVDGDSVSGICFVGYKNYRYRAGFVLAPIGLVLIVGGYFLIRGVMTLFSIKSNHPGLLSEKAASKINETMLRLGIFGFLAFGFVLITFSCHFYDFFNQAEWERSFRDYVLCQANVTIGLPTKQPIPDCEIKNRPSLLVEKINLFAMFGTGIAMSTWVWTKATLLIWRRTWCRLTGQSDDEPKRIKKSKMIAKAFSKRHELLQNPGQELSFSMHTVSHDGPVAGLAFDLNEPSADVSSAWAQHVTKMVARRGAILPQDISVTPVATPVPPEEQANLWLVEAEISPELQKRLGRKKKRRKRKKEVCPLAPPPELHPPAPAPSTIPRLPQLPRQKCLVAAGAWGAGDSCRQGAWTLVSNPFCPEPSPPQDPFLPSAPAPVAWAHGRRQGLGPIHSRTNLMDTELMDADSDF
In short: (§3)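 Competition binding: displacement of fluorescently labeled bodipy-cyclopamine from recombinant human Smo expressed in HEK-293 cells. Run in 2% fetal calf serum and, separately, in 20% normal human serum. IC50 values are means of at least five experiments.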

Mus musculus [23] = assay: Toxicity in mouse medulloblastoma allograft model assessed as mortality at 40 mg/kg, po bid for 3 weeks; type: organism-based; parameters: dose 40 mg/kg, route oral; settings: in vivo, 504 h; in short: as §2
Mus musculus [24] = assay: Toxicity in mouse medulloblastoma allograft model assessed as body weight loss at 80 mg/kg, po bid for 3 weeks; type: organism-based; parameters: dose 80 mg/kg, route oral; settings: in vivo, 504 h; in short: as §1
Mus musculus [25] = assay: Toxicity in mouse medulloblastoma allograft model assessed as body weight loss at 120 mg/kg, po bid for 3 weeks; type: organism-based; parameters: dose 120 mg/kg, route oral; settings: in vivo, 504 h; in short: as §1
Mus musculus [26] = assay: Toxicity in mouse medulloblastoma allograft model assessed as mortality at 160 mg/kg, po bid for 3 weeks; type: organism-based; parameters: dose 160 mg/kg, route oral; settings: in vivo, 504 h; in short: as §2
Mus musculus [27] = assay: Toxicity in mouse medulloblastoma allograft model assessed as body weight loss at 80 mg/kg, po qd for 3 weeks; type: organism-based; parameters: dose 80 mg/kg, route oral; settings: in vivo, 504 h; in short: as §1
Mus musculus [28] = assay: Toxicity in mouse medulloblastoma allograft model assessed as mortality at 80 mg/kg, po qd for 3 weeks; type: organism-based; parameters: dose 80 mg/kg, route oral; settings: in vivo, 504 h; in short: as §2
[29] = Oral bioavailability in dog; type: ADME, organism-based, Canis lupus familiaris; settings: in vivo
Protein smoothened [30] = target: T1, Protein smoothened; assay: Displacement of BODIPY-cyclopamine from human Smo expressed in HEK293 cells in presence of 2% fetal calf serum; type: cell-based; in short: as §3
[31] = Volume of distribution at steady state in rat; type: ADME, organism-based; settings: in vivo, read-out: Vdss
Mus musculus [32] = assay: Toxicity in mouse medulloblastoma allograft model assessed as body weight loss at 160 mg/kg, po bid for 3 weeks; type: organism-based; parameters: dose 160 mg/kg, route oral; settings: in vivo, 504 h; in short: as §1
[33] = Oral bioavailability in rat; type: ADME, organism-based; settings: in vivo

O=C(Nc1ccnn1-c1ccccc1)N1CCN2C(=O)N([C@H]3C[C@@H]3c3ccccc3)C(=O)[C@@H]2C1
half-life [1]: 1.3 h
AUC [2]: 6.4 µM·h
AUC [3]: 15 µM·h
growth inhibition (GI) (Medulloblastoma cell [4]): Active
Activity (Mus musculus [5]): Non-toxic
growth inhibition (GI) (Medulloblastoma cell [6]): Active
half-life [7]: 2.5 h
inhibition in vivo at 80 mg/kg (Mus musculus [8]): > 80%
growth inhibition (GI) (Medulloblastoma cell [9]): Active
Activity (Mus musculus [10]): Non-toxic
Activity (Mus musculus [11]): Non-toxic
clearance (Rattus norvegicus): 2.58 L/h/kg
Activity (Mus musculus [12]): Non-toxic
Activity (Mus musculus [13]): < 10%
AUC [14]: 24 µM·h
Activity (Mus musculus [15]): Non-toxic
Vd [16]: 1 L/kg
Activity (Mus musculus [17]): Non-toxic
clearance (Canis familiaris): 0.33 L/h/kg
fraction unbound [18]: 0.17
growth inhibition (GI) (Medulloblastoma cell [19]): Active
growth inhibition (GI) (Medulloblastoma cell [20]): Active
Activity (Mus musculus [21]): Non-toxic
IC50 (Protein smoothened [22]): 0.018 µM
Activity (Mus musculus [23]): Non-toxic
Activity (Mus musculus [24]): < 10%
Activity (Mus musculus [25]): < 10%
Activity (Mus musculus [26]): Non-toxic
Activity (Mus musculus [27]): < 10%
Activity (Mus musculus [28]): Non-toxic
bioavailability [29]: 82%
IC50 (Protein smoothened [30]): 0.015 µM
Vd [31]: 2.9 L/kg
Activity (Mus musculus [32]): < 10%
bioavailability [33]: 88%
